From ChEMBL document CHEMBL4706639, “Discovery of Novel Azetidine Amides as Potent Small-Molecule STAT3 Inhibitors” (J Med Chem, 2021) come the findings set out here.

Assay [1] concerns the target T1, Signal transducer and activator of transcription 3 (Mus musculus, UniProt P42227). Put plainly: Inhibition of oligonucleotide [32P]-labelled 5'-AGCITCATTTCCCGTAAATCCCTA probe binding to STAT3 SH2 domain (unknown origin) preincubated for 30 mins followed by hSIE probe addition by EMSA analysis. In general terms: In EMSA bound probe runs differently from free probe, usually more slowly.

Assay [2] concerns MDA-MB-468. As to the kind of experiment: Antiproliferative activity against human MDA-MB-468 cells harbouring STAT3 assessed as reduction in cell viability incubated for 72 hrs by CyQuant assay. The assay is classed as functional, cell-based. As to conditions: MDA-MB-468, 72 h.
The subject of assay [3] is MDA-MB-231. Put plainly: Anticlonogenic activity against human MDA-MB-231 cells assessed as inhibition of colony formation at 0.5 to 1 uM incubated for 4 hrs by crystal violet staining based assay. The assay is classed as functional, cell-based. As to conditions: dose 0.5-1 µM. The method, boiled down: (§1)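 MDA-MB-231 cells seeded as single-cell cultures (250 cells per well), treated once the next day with compound at 0–1 μM and grown until large colonies were visible. Colonies stained with crystal violet for 4 h and photographed. Three independent determinations.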

Assay [4] concerns MCF7. Put plainly: Antiproliferative activity against human MCF7 cells assessed as reduction in cell viability incubated for 72 hrs by CyQuant assay. The assay is classed as functional, cell-based. As to conditions: MCF7, 72 h.
In assay [5] the target is T1, Signal transducer and activator of transcription 3. Put plainly: Inhibition of oligonucleotide [32P]-labelled 5'-AGCITCATTTCCCGTAAATCCCTA probe binding to STAT3 SH2 domain in mouse NIH3T3/v-Src nuclear extract preincubated for 30 mins followed by hSIE probe addition by EMSA analysis. The assay is classed as subcellular, Nucleus.
In the next assay the test system is MCF-10A. Put plainly: Cytotoxicity against human MCF-10A cells assessed as reduction in cell viability incubated for 72 hrs by CyQuant assay. The format is cell-based.
In assay [6] the test system is MDA-MB-231. As to the kind of experiment: Antiproliferative activity against human MDA-MB-231 cells harbouring STAT3 assessed as reduction in cell viability at upto 10 uM incubated for 72 hrs by CyQuant assay. Conditions: for EC50: MDA-MB-231, 72 h. The format is functional, cell-based.
The test system of assay [7] is MDA-MB-231. As to the kind of experiment: Antiproliferative activity against human MDA-MB-231 cells assessed as reduction in cell viability incubated for 72 hrs by CyQuant assay. The assay is classed as functional, cell-based. As to conditions: MDA-MB-231, 72 h.
The test system of the next assay is NIH3T3. As to the kind of experiment: Inhibition of oligonucleotide [32P]-labelled 5'-AGATTTCTAGGAATTCAA probe binding to STAT5 homodimer in mouse NIH3T3 nuclear extract at 10 uM preincubated for 30 mins followed by MGFe probe addition by EMSA analysis.
Assay [8] deals with T2, Signal transducer and activator of transcription 1 (Mus musculus) (UniProt P42225).
T2 sequence (whole entry): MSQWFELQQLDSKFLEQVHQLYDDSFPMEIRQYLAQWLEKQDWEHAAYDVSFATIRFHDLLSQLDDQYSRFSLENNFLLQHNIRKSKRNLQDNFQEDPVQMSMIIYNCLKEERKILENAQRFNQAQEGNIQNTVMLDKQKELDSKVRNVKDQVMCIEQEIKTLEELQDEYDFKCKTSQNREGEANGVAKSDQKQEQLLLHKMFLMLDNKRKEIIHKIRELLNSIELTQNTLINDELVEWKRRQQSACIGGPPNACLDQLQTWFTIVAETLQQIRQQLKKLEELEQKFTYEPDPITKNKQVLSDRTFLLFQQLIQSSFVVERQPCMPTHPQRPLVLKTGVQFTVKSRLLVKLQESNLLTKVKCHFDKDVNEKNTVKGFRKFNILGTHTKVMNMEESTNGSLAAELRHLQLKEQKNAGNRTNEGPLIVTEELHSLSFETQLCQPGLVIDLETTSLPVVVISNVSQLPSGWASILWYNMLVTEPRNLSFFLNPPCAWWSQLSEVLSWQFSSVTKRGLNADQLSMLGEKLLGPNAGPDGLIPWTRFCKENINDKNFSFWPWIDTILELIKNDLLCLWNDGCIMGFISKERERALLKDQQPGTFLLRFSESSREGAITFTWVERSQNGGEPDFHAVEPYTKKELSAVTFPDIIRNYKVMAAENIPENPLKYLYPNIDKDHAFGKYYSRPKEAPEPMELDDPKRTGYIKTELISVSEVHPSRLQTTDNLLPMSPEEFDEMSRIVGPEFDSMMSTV
Put plainly: Inhibition of oligonucleotide [32P]-labelled 5'-AGCITCATTTCCCGTAAATCCCTA probe binding to STAT1 homodimer in mouse NIH3T3 nuclear extract at 10 uM preincubated for 30 mins followed by hSIE probe addition by EMSA analysis.

Assay [9] concerns the target Signal transducer and activator of transcription 3 (Homo sapiens) (UniProt P40763). Put plainly: Inhibition of STAT3 phosphorylation at Y705 residues in human MDA-MB-468 whole cell lysate at 0.5 to 2 uM incubated for 2 hrs by immunoblotting analysis. As to conditions: dose 0.5-2 µM. The assay is classed as subcellular. In general terms: In western blotting, separated proteins are transferred to a membrane and probed.

For assay [10] the target is unchanged. Put plainly: Inhibition of oligonucleotide [32P]-labelled 5'-AGCITCATTTCCCGTAAATCCCTA hSIE probe binding to STAT3 in human MDA-MB-468 cell nuclear extract at 0.5 to 5 uM incubated for 3 hrs by EMSA analysis. As to conditions: dose 0.5-5 µM.
Assay [11] is described as follows: Inhibition of oligonucleotide [32P]-labelled 5'-AGATTTCTAGGAATTCAA probe binding to STAT5 homodimer in mouse NIH3T3 nuclear extract preincubated for 30 mins followed by MGFe probe addition by EMSA analysis.
The test system of assay [12] is MDA-MB-468. As to the kind of experiment: Antiproliferative activity against human MDA-MB-468 cells harbouring STAT3 assessed as reduction in cell viability at upto 10 uM incubated for 72 hrs by CyQuant assay. The assay is classed as functional, cell-based. As to conditions: dose microM <=10, time 72.0 hrs.
The test system of assay [13] is MCF7. Put plainly: Antiproliferative activity against human MCF7 cells assessed as reduction in cell viability at 2 uM incubated for 24 hrs by Trypan blue exclusion dye based phase contrast microscopic analysis. The format is functional. Summed up:
(§2)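 Cells in 6-well culture, untreated or treated once with 2 μM compound. Harvested every 24 h (up to 96 h) and counted as viable cells by trypan blue exclusion under phase-contrast microscopy. Counts plotted against duration of treatment.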

Assay [14] has as its target Signal transducer and activator of transcription 3 (Homo sapiens) (UniProt P40763). As to the kind of experiment: Inhibition of STAT3 phosphorylation at Y705 residues in human MDA-MB-468 whole cell lysate at 3 uM at 24 hrs by immunoblotting analysis. The assay is classed as subcellular. The method, boiled down: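 MDA-MB-468 cells (DMEM, 10% heat-inactivated FBS) treated with 3 μM compound for 3–24 h or 0.05% DMSO; equal-protein whole-cell RIPA lysates run on SDS-PAGE and immunoblotted for pY705STAT3, total STAT3 and tubulin. Representative of two to three independent determinations.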

Assay [15] concerns MDA-MB-231. Put plainly: Antiproliferative activity against human MDA-MB-231 cells assessed as reduction in cell viability at 2 uM incubated for 24 hrs by Trypan blue exclusion dye based phase contrast microscopic analysis. The format is functional. The method, boiled down: as §2
The target of assay [16] is Signal transducer and activator of transcription 3 (Homo sapiens) (UniProt P40763). Put plainly: Inhibition of oligonucleotide [32P]-labelled 5'-AGCITCATTTCCCGTAAATCCCTA hSIE probe binding to STAT3 in human MDA-MB-468 cell nuclear extract at 5 uM by EMSA analysis. As to conditions: time upper […], TDE = time-dependent effect.
Assay [17] has the same target. As to the kind of experiment: Binding affinity to STAT3 (unknown origin) assessed as change in enthalpy by isothermal titration calorimetry. Background: In ITC the heat of successive injections is recorded.
Assay [18] has the same target. Put plainly: Binding affinity to STAT3 (unknown origin) assessed as change in entropy by isothermal titration calorimetry.
In assay [19] the test system is MDA-MB-231. As to the kind of experiment: Anticlonogenic activity against human MDA-MB-231 cells assessed as inhibition of colony formation upto 1 uM incubated for 4 hrs by crystal violet staining based assay. The assay is classed as functional, cell-based. As to conditions: dose microM <=1, time 4.0 hrs. The method, boiled down:
as §1

The source made the active and inactive calls. The calls are words filed in the database; no cut-off is given here.

Chain of Signal transducer and activator of transcription 3 (Homo sapiens) (P40763 whole entry): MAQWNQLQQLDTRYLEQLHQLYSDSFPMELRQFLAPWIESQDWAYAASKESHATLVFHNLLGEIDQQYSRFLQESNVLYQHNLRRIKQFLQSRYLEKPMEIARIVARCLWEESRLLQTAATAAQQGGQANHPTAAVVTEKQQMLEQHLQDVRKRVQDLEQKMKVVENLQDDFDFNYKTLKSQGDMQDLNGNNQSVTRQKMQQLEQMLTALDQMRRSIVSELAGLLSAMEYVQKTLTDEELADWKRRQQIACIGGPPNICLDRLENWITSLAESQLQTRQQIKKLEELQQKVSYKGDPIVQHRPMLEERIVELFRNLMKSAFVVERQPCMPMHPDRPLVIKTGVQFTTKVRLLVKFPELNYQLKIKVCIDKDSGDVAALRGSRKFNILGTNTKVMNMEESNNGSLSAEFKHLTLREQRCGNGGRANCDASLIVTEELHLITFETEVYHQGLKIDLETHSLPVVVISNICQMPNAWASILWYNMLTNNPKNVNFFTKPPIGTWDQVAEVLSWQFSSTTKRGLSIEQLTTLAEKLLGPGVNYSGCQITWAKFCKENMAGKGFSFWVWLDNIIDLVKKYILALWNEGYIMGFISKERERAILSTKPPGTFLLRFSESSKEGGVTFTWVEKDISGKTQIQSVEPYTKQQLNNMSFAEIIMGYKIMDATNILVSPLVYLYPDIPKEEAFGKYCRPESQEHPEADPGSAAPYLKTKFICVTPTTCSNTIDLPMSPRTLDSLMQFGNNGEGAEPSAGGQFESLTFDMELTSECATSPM
T1 sequence (P42227 whole entry, the tested form may be a part): as the sequence (P40763 whole entry) above, with E760D counted along it

As for `O=C(NO)c1ccc(N(Cc2cnc(C3CCCCC3)cn2)C(=O)[C@H]2CCN2S(=O)(=O)c2c(F)c(F)c(F)c(F)c2F)c(F)c1`, the IC50 (in general, the concentration that gives 50% inhibition) in assay [1] is above 2 µM.
Turning to `COC(=O)c1ccc(N(Cc2cnc(C3CCCCC3)cn2)C(=O)[C@H]2CCN2S(=O)(=O)c2c(F)c(F)c(F)c(F)c2F)c(F)c1`, the EC50 (in general, the midpoint of the concentration-response curve) is 1.4 µM with MDA-MB-468 [2], 8.9 µM with MCF7 [4] and 4 µM with MCF-10A. The inhibition result in the assay with MDA-MB-231 [3] was “Active”. This compound registered an IC50 in assay [5] above 10 µM.
Consider `COc1ccc(S(=O)(=O)Nc2cc(-c3c(O)ccc4ccccc34)c(O)c3ccccc23)cc1` [C-188-9], for which the EC50 in the assay on MCF7 [4] amounted to 13.8 µM; in the assay on MDA-MB-231 [6], 25.7 µM.
For `COC(=O)c1ccc(N(Cc2ccc(C3CCCCC3)cc2)C(=O)[C@H]2CCN2S(=O)(=O)c2c(F)c(F)c(F)c(F)c2F)cc1O`, the IC50 in assay [5] is above 4 µM. Further, the EC50 with MDA-MB-231 [7] came to 2.7 µM. For the same compound, the inhibition result (in the assay on NIH3T3; in [8]) was “Active” throughout.
As for `COC(=O)c1ccc(N(Cc2cnc(C3CCCCC3)cn2)C(=O)[C@H]2CCN2S(=O)(=O)c2c(F)c(F)c(F)c(F)c2F)cc1O`, the EC50 came out at 1.6 µM with MDA-MB-468 [2], 5.7 µM with MCF7 [4] and 3.8 µM with MCF-10A. Besides, in the assay on MDA-MB-231 [3], the inhibition entry was “Active”. This compound also had an IC50 in assay [5] of 7.5 µM.
`CC(=O)c1cc2c(o1)C(=O)c1ccccc1C2=O` [NAPABUCASIN]: the EC50 in the assay on MCF7 [4] stood at 1.49 µM; in the assay on MDA-MB-231 [6], 1.8 µM. For the same compound, the inhibition result in [9] and in assay [10] was “Active” in each case.
Compound `O=C(O)c1ccc(N(Cc2ccc(C3CCCCC3)cc2)C(=O)[C@H]2CCN2S(=O)(=O)c2c(F)c(F)c(F)c(F)c2F)c(F)c1` displayed an IC50 in assay [11] of 17.5 µM. In addition, in the assay on MDA-MB-231 [7], the EC50 is above 10 µM.
Take `NC(=O)c1ccc(N(Cc2ccc(C3CCCCC3)cn2)C(=O)[C@H]2CCN2S(=O)(=O)c2c(F)c(F)c(F)c(F)c2F)c(F)c1`: the IC50 in [1] was above 2 µM.
Take `O=C(O)c1ccc(N(Cc2ccc(C3CCCCC3)cc2)C(=O)[C@H]2CCN2S(=O)(=O)c2c(F)c(F)c(F)c(F)c2F)cc1O`: the Activity result with MDA-MB-468 [12] was “inactive”; in the assay with MDA-MB-231 [6] (dose microM <=10, time 72.0 hrs), “inactive”. Besides, in assay [11], the IC50 was 9.3 µM.
On to `O=C1NC(=O)c2cc(N(Cc3ccc(C4CCCCC4)cn3)C(=O)[C@H]3CCN3S(=O)(=O)c3c(F)c(F)c(F)c(F)c3F)ccc21`, for which the outcome in the assay with MCF7 [13] was inactive. In addition, the EC50 in the assay on MDA-MB-468 [2] was 1.9 µM; in the assay on MCF7 [4] it was 7 µM; in the assay with MCF-10A, 8.1 µM; with MDA-MB-231 [7], 1.7 µM. Also, the inhibition entry in assay [14] is “inactive”. Besides, in the assay on MDA-MB-231 [3], the inhibition result is “Active”. Moreover, the outcome in the assay on MDA-MB-231 [15] was Active. Further, in assay [16], the inhibition result was “Tde”. The deltaH in [17] was -4.97 kcal/mol. In addition, the -TdeltaS in assay [18] was -3.25 kcal/mol.
For the compound `CNC(=O)c1ccc(N(Cc2ccc(C3CCCCC3)cn2)C(=O)[C@H]2CCN2S(=O)(=O)c2c(F)c(F)c(F)c(F)c2F)cc1O`, the outcome with MCF7 [13] was inactive. The inhibition entry in the assay on MDA-MB-231 [19] is “inactive”. For the same compound, the EC50 in the assay on MDA-MB-468 [2] is 1.8 µM; in the assay on MCF7 [4], 3.8 µM; in the assay with MCF-10A, 4.6 µM; in the assay with MDA-MB-231 [7] it was 1.8 µM. Besides, the inhibition result in assay [16] is “Tde”. Moreover, the inhibition entry (in the assay on NIH3T3; in [8]) was “Active” each time.
